Reference: ChEMBL document CHEMBL5113498, “A fragment-based drug discovery strategy applied to the identification of NDM-1 β-lactamase inhibitors” (Eur J Med Chem, 2022)

What was measured:
Bacteria [1] = assay: Inhibition of VIM-2 (unknown origin) using imipenem as substrate at 50 uM by spectrophotometric assay relative to control
Method in brief: (§1)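 Reporter-substrate spectrophotometric assay in 50 mM HEPES pH 7.5. Imipenem 150 μM (final) hydrolysis followed as absorbance change at 300 nm, with and without 50 μM compound. Compounds dissolved in DMSO (100 mM stock) and diluted in reaction buffer. % inhibition = 100 − 100×(vi/v0). 5 mM EDTA served as inhibition control.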

Bacteria [2] = assay: Inhibition of […] (unknown origin) using imipenem as substrate at 50 uM by spectrophotometric assay relative to control; method in brief: as §1
Bacteria [3] = assay: Inhibition of IMP-1 (unknown origin) using imipenem as substrate at 50 uM by spectrophotometric assay relative to control; method in brief: as §1
[4] = Inhibition of […] (unknown origin) using imipenem as substrate by spectrophotometric assay relative to control; set-up: species or system Bacteria
Method in brief: (§2)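 Ki from a competitive model. Initial rates of hydrolysis of 150 μM imipenem (reporter substrate) measured spectrophotometrically in 50 mM HEPES pH 7.5 at varying inhibitor concentrations. v0/vi plotted against [I], and Ki = KM/[(KM+[S])·slope]. Assays run in triplicate.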

Klebsiella pneumoniae [5] = assay: Synergistic antibacterial activity against Klebsiella pneumoniae SI-518 assessed as fold reduction in meropenem MIC at 32 ug/ml after 24 hrs by two-fold serial dilution method; format: functional; conditions: dose 32 µg/ml
Method in brief: (§3)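 Meropenem MICs against NDM-1-producing clinical isolates, with or without inhibitor fixed at 32 μg/mL, by two-fold serial dilution in Mueller-Hinton broth. Inoculum 5×10^4 CFU/well, CLSI method. Inhibitor added before the antibiotic. Plates incubated 24 h at 35 °C and read visually. Done in triplicate.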

[6] = Inhibition of IMP-1 (unknown origin) using imipenem as substrate by spectrophotometric assay relative to control; set-up: species or system Bacteria; method in brief: as §2
Escherichia coli [7] = assay: Synergistic antibacterial activity against Escherichia coli SI-004M assessed as meropenem MIC at 32 ug/ml after 24 hrs by two-fold serial dilution method; format: functional; conditions: dose 32 µg/ml; method in brief: as §3
Klebsiella pneumoniae [8] = assay: Synergistic antibacterial activity against Klebsiella pneumoniae SI-518 assessed as meropenem MIC at 32 ug/ml after 24 hrs by two-fold serial dilution method; format: functional; conditions: dose 32 µg/ml; method in brief: as §3
Escherichia coli [9] = assay: Synergistic antibacterial activity against Escherichia coli SI-004M assessed as fold reduction in meropenem MIC at 32 ug/ml after 24 hrs by two-fold serial dilution method; format: functional; conditions: dose 32 µg/ml; method in brief: as §3
Escherichia coli [10] = assay: Antibacterial activity against Escherichia coli SI-004M assessed as reduction in microbial growth after 24 hrs by two-fold serial dilution method; format: functional
Method in brief: (§4)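 NDM-1-producing clinical isolate; meropenem MIC measured without inhibitor and with a fixed 32 μg/mL inhibitor (in each well and in the diluent) over two-fold serial dilutions. Mueller-Hinton broth, 5×10^4 CFU/well inoculum, per CLSI. Incubated 35 °C for 24 h and read visually. Triplicate. Compounds from a DMSO stock diluted in medium.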

Klebsiella pneumoniae [11] = assay: Antibacterial activity against Klebsiella pneumoniae SI-518 assessed as reduction in microbial growth after 24 hrs by two-fold serial dilution method; format: functional; method in brief: as §4

| SMILES | inhibition (Bacteria [1]) | inhibition (Bacteria [2]) | inhibition (Bacteria [3]) | Ki [4] | also measured |
| --- | --- | --- | --- | --- | --- |
| Oc1cccc2ccc(/C=C/c3ccccc3)nc12 | 37% | 95% | 84% | 2.2 µM | fold change (FC) (Klebsiella pneumoniae [5]): 256; Ki [6]: 4.7 µM; MIC (Escherichia coli [7]): 1 µg/mL; MIC (Klebsiella pneumoniae [8]): 0.25 µg/mL; fold change (FC) (Escherichia coli [9]): 64 |
| Oc1cccc2ccc(CCc3ccc4c(c3)OCO4)nc12 | 38% | 90% | 71% | 1.1 µM | MIC (Escherichia coli [7]): 64 µg/mL; MIC (Klebsiella pneumoniae [8]): 64 µg/mL |
| C[C@@H](O)[C@H]1C(=O)N2C(C(=O)O)=C(S[C@@H]3CN[C@H](C(=O)N(C)C)C3)[C@H](C)[C@H]12 [MEROPENEM] |  |  |  |  | MIC (Escherichia coli [10]): 64 µg/mL; MIC (Klebsiella pneumoniae [11]): 64 µg/mL |
| O=C(/C=C/c1ccc(N2CCCCC2)cc1)c1ccccc1O |  | 35% |  |  |  |
| CCCCOc1ccc(/C=C2\Oc3cc(O)cc(O)c3C2=O)c(O)c1 |  | 46% |  |  |  |
| O=C(/C=C/c1ccc2c(c1)OCO2)c1ccccc1O |  | < 20% |  |  |  |

Further lines, with some results ahead:

| inhibition (Bacteria [1]) | inhibition (Bacteria [2]) | inhibition (Bacteria [3]) | Ki [4] | SMILES | also measured |
| --- | --- | --- | --- | --- | --- |
| 26% | 93% | 79% |  | Oc1cccc2ccc(/C=C/c3ccc4c(c3)OCO4)nc12 |  |
| < 20% | 74% | < 20% | 4.8 µM | O=C1/C(=C/c2ccc(N3CCCCC3)cc2)Oc2cc(O)cc(O)c21 |  |
| 28% | 85% | 76% |  | Oc1cccc2ccc(CCc3ccccc3)nc12 |  |
| < 20% | 77% | 23% | 4.1 µM | O=C1/C(=C/c2ccc(O)c(O)c2)Cc2cc(O)cc(O)c21 |  |
|  | 24% |  |  | O=C(/C=C/c1ccc(N2CCOCC2)cc1)c1ccccc1O |  |
